Source: ChEMBL document CHEMBL1129642, “Design, synthesis, and evaluation of 2 beta-alkenyl penam sulfone acids as inhibitors of beta-lactamases” (J Med Chem, 1996)
pIC50: −log10 of the molar value. Active and inactive are the calls of the source. The rule behind the calls is not given here.

Columns and labels:
[1] = tested on: Bacillus licheniformis; assay: Compound was tested for inhibition of Bacillus licheniformis 749/C, class A of beta-Lactamases.; type: functional, organism-based
[2] = tested on: Citrobacter freundii; assay: (§1) Compound was tested for inhibition of Citrobacter freundii 1928 in combination with Ceftriaxone (expressed in MIC).; type: functional, organism-based
[3] = tested on: Enterobacter cloacae; assay: Compound was tested for inhibition of Ent. cloacae 908R in combination with Ceftriaxone (expressed in MIC).; type: functional, organism-based
Summary of the method: (§2)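 MICs determined by serial 2-fold dilution in Mueller-Hinton broth with an inoculum of approximately 10⁵ cfu/mL. The test compound was combined with ceftriaxone.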

[4] = tested on: Pseudomonas aeruginosa; assay: Compound was tested for inhibition of Pseudomonas aeruginosa 18SH in combination with Ceftriaxone (expressed in MIC).; type: functional, organism-based; summary of the method: as §2
[5] = (§3) Compound was tested for inhibition of TEM-3, class A of beta-lactamases.; type: functional, Escherichia coli
[6] = (§4) Compound was tested for inhibition of pTEM-3 from Escherichia coli in combination with Ceftriaxone (expressed in MIC).; type: functional
[7] = Compound was tested for inhibition of pTEM-4 from Escherichia coli in combination with Ceftriaxone (not active).; type: functional
[8] = (§5) Compound was tested for inhibition of TEM-1, class A of beta-lactamases.; type: functional, Escherichia coli
[9] = tested on: Citrobacter freundii; assay: Compound was tested for inhibition of Citrobacter freundii 1928 in combination with Ceftriaxone; type: functional; summary of the method: as §2
[10] = tested on: Enterobacter cloacae; assay: Compound was tested for inhibition of Ent. cloacae 908R in combination with Ceftriaxone; type: functional; summary of the method: as §2
[11] = tested on: Pseudomonas aeruginosa; assay: Compound was tested for inhibition of Pseudomonas aeruginosa 18SH in combination with Ceftriaxone; type: functional; summary of the method: as §2
[12] = Compound was tested for inhibition of pTEM-3 from Escherichia coli in combination with Ceftriaxone; type: functional; summary of the method: as §2
[13] = Compound was tested for inhibition of pTEM-4 from Escherichia coli in combination with Ceftriaxone; type: functional; summary of the method: as §2
[14] = tested on: Citrobacter freundii; assay: Compound was tested for the half saturation constant derived from concentration dependence studies in Citrobacter freundii; type: organism-based
Summary of the method: (§6)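 Purified β-lactamases (C. freundii 1928, E. coli SNO3, TEM-3, SHV-2) reacted with inhibitor. K_S is the half-saturation constant for forming the acyl-enzyme complex, taken from the concentration dependence of that reaction. It was obtained together with the acylation rate k_on and the acyl-enzyme breakdown rate k_off, using previously published kinetic methods.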

[15] = tested on: Escherichia coli; assay: Compound was tested for the half saturation constant derived from concentration dependence studies in Escherichia coli SHV-2.; type: organism-based; summary of the method: as §6
[16] = tested on: Escherichia coli; assay: Compound was tested for the half saturation constant derived from concentration dependence studies in Escherichia coli SNO3.; type: organism-based; summary of the method: as §6
[17] = tested on: Escherichia coli; assay: Compound was tested for the half saturation constant derived from concentration dependence studies in Escherichia coli TEM-3.; type: organism-based; summary of the method: as §6
[18] = biological target: Beta-lactamase L1 (Stenotrophomonas maltophilia, UniProt P52700); assay: Compound was tested for inhibition of Beta-lactamase from Xanthomonas maltophila 328
Beta-lactamase L1, sequence (P52700 whole entry): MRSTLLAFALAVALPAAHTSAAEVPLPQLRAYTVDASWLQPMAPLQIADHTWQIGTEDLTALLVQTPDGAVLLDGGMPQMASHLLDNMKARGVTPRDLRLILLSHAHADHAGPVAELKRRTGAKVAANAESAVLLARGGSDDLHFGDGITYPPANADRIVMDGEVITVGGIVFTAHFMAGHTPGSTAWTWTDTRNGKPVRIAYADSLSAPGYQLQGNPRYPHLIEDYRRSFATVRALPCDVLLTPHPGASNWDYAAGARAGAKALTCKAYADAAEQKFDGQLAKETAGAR

[19] = biological target: Beta-lactamase (Escherichia coli K-12, UniProt P00811); assay: Compound was tested for inhibition of Escherichia coli AmpC, class C of Beta-lactamase
Beta-lactamase (Escherichia coli K-12, UniProt P00811), sequence (P00811 whole entry): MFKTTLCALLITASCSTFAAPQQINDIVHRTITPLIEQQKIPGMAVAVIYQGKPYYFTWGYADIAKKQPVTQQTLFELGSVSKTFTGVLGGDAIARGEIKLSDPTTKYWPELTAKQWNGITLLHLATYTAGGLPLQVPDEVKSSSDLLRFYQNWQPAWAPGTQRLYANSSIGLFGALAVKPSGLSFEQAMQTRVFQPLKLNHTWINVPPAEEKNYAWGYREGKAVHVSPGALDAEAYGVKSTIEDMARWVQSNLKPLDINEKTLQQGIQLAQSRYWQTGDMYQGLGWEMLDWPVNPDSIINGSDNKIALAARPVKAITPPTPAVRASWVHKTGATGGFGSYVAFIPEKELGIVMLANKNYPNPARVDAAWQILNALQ

[20] = biological target: Beta-lactamase (Bacillus licheniformis, UniProt P00808); assay: Compound was tested for inhibition of Bacillus licheniformis 749/C, class A of Beta-lactamase
Beta-lactamase (Bacillus licheniformis, UniProt P00808), sequence (P00808 whole entry): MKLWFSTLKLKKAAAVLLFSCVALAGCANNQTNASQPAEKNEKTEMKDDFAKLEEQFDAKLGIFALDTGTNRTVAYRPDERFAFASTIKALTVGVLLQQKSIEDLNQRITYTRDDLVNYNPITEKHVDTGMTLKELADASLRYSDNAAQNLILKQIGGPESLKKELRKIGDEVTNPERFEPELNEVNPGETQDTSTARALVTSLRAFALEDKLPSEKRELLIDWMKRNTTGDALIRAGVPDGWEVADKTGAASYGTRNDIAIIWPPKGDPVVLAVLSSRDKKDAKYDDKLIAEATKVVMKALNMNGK

[21] = biological target: Beta-lactamase (Pseudomonas aeruginosa (strain ATCC 15692 / PAO1 / 1C / PRS 101 / LMG12228), UniProt P24735); assay: Compound was tested for inhibition of Pseudomonas aeruginosa 18SH, class C of Beta-lactamase
Beta-lactamase (Pseudomonas aeruginosa (strain ATCC 15692 / PAO1 / 1C / PRS 101 / LMG12228), UniProt P24735), sequence (P24735 whole entry): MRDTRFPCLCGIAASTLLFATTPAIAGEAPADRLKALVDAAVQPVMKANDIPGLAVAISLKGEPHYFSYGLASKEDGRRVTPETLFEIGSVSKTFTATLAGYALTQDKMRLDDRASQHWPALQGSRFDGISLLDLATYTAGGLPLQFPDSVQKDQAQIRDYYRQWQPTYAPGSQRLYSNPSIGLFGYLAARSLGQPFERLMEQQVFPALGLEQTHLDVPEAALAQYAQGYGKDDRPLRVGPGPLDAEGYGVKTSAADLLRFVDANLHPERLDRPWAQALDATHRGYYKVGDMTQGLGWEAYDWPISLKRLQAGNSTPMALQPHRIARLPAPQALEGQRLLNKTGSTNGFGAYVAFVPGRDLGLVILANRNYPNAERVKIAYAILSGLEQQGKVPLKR

[22] = tested on: Citrobacter freundii; assay: as §1; type: functional, organism-based; summary of the method: as §2; remark: listed apart in the source
[23] = as §5; design: species or system Escherichia coli
[24] = as §3; design: species or system Escherichia coli
[25] = as §4; summary of the method: as §2
[26] = Compound was tested for inhibition of pTEM-4 from Escherichia coli in combination with Ceftriaxone; NA = Not active; summary of the method: as §2
[27] = tested on: Citrobacter freundii; assay: Compound was tested for inhibition of Citrobacter freundii 1928 in combination with Ceftriaxone; Not active; type: functional, organism-based; summary of the method: as §2

Row | SMILES | pIC50 [1] | pIC50 [5] | pIC50 [8] | MIC [9] [µg/mL] | MIC [10] [µg/mL] | MIC [11] [µg/mL] | MIC [12] [µg/mL] | MIC [13] [µg/mL] | also measured
1 | CC(=O)/C=C\[C@@]1(C)[C@H](C(=O)O)N2C(=O)C[C@H]2S1(=O)=O | 5.41 | 6.38 | 5.00 |  |  |  |  |  | MIC [2]: 1 µg/mL; MIC [3]: 2 µg/mL; MIC [4]: 32 µg/mL; MIC [6]: 0.25 µg/mL; MIC [7]: 2 µg/mL
2 | C[C@]1(C=CCO)[C@H](C(=O)[O-])N2C(=O)C[C@H]2S1(=O)=O.[Na+] | 5.44 | 6.22 | 5.19 | 8 | 8 | 16 | 0.5 | 2 | 
3 | C[C@]1(Cn2ccnn2)[C@H](C(=O)O)N2C(=O)C[C@H]2S1(=O)=O [TAZOBACTAM] |  |  |  |  |  |  |  |  | Ks [14]: 110 µM; Ks [15]: 5 µM; Ks [16]: 325 µM; Ks [17]: 0.74 µM; pIC50 [18]: 2.40
4 | CCOC(=O)/C=C\[C@@]1(C)[C@H](C(=O)O)N2C(=O)C[C@H]2S1(=O)=O |  |  |  |  |  |  |  |  | pIC50 [19]: 4.21; pIC50 [20]: 5.54; pIC50 [21]: 4.82; MIC [22]: 4 µg/mL; MIC [3]: 8 µg/mL; MIC [4]: > 16 µg/mL; pIC50 [23]: 4.85; pIC50 [24]: 6.34; MIC [25]: < 0.25 µg/mL; MIC [26]: Not Active
5 | C[C@]1(/C=C\Cl)[C@H](C(=O)[O-])N2C(=O)C[C@H]2S1(=O)=O.[Na+] | 5.18 | 7.22 | 5.25 | 4 | 4 | 4 | 0.25 | 1 | 
6 | C[C@]1(C=CC(N)=O)[C@H](C(=O)O)N2C(=O)C[C@H]2S1(=O)=O | 5.22 | 7.27 | 4.89 |  | 8 | 16 | < 0.25 | 0.5 | NA [27]: inactive

Second part, led by results:

Row | pIC50 [1] | pIC50 [5] | pIC50 [8] | MIC [9] [µg/mL] | MIC [10] [µg/mL] | MIC [11] [µg/mL] | MIC [12] [µg/mL] | MIC [13] [µg/mL] | SMILES | also measured
7 | 5.77 | 6.66 | 4.92 | 4 | 8 | 16 | 0.5 | 2 | C[C@]1(/C=C/c2nnco2)[C@H](C(=O)[O-])N2C(=O)C[C@H]2S1(=O)=O.[Na+] | 
8 | 5.47 | 6.89 | 5.92 | 2 | 4 | 4 | 0.25 | 2 | C[C@]1(/C=C\C(N)=O)[C@H](C(=O)O)N2C(=O)C[C@H]2S1(=O)=O | 
